According to ChEMBL document CHEMBL1124180, “Asymmetric synthesis and properties of the enantiomers of the antibacterial agent 7-(3-aminopyrrolidin-1-yl)-1-(2,4-difluorophenyl)-1,4-dihydro-6- fluoro-4-oxo-1,8-naphthyridine-3-carboxylic acid hydrochloride” (J Med Chem, 1988):

Legend:
[1] = Solubility in aqueous media Ringer''s buffer, pH 7.4; format: physicochemical
[2] = Solubility in aqueous media urine, pH 5.1; format: physicochemical; conditions: read-out: S
[3] = Solubility in aqueous media urine, pH 5.7; format: physicochemical; conditions: read-out: S
[4] = Solubility in aqueous media urine, pH 6.3; format: physicochemical; conditions: read-out: S
[5] = Solubility in aqueous media urine, pH 7.0; format: physicochemical; conditions: read-out: S
[6] = Solubility in aqueous media 0.15 N phosphate, pH 5.6; format: physicochemical; conditions: read-out: S
[7] = Solubility in aqueous media 0.15Nacetate, pH 6.1; format: physicochemical; conditions: 0.15 N acetate, read-out: S
[8] = Solubility in aqueous media 0.1 N chloride, pH 6.5; format: physicochemical; conditions: read-out: S
Acinetobacter sp. = experiment: In vitro activity against Acinetobacter sp.(CMX 669).; format: functional
Outline: (§1)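 MIC determined by agar dilution on brain-heart infusion agar under aerobic conditions.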

Prevotella bivia = experiment: In vitro activity against Bacteroides bivius(B 6140); format: functional
Outline: (§2)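 MIC determined under anaerobic conditions on Wilkins-Chalgren agar.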

Prevotella disiens = experiment: In vitro activity against Bacteroides disiens (ATCC 29426); format: functional; outline: as §2
Phocaeicola vulgatus [9] = experiment: In vitro activity against Bacteroides vulgatus(792); format: functional; outline: as §2
Phocaeicola vulgatus [10] = experiment: In vitro activity against Bacteroides vulgatus(SFBC 2375); format: functional; outline: as §2
Bacteroides fragilis [11] = experiment: In vitro activity against Bacteroides fragilis (105AT25285); format: functional; outline: as §2
Bacteroides fragilis [12] = experiment: In vitro activity against Bacteroides fragilis (784); format: functional; outline: as §2
Bacteroides fragilis [13] = experiment: In vitro activity against Bacteroides fragilis (SFM2906A); format: functional; outline: as §2
Bacteroides fragilis [14] = experiment: In vitro activity against Bacteroides fragilis (SFM2929-1); format: functional; outline: as §2
Bacteroides fragilis [15] = experiment: In vitro activity against Bacteroides fragilis (SFM2975-7); format: functional; outline: as §2
Bacteroides fragilis [16] = experiment: In vitro activity against Bacteroides fragilis (UC-2); format: functional; outline: as §2
Hoylesella loescheii = experiment: In vitro activity against Bacteroides loescheii (ATCC 15930).; format: functional; outline: as §2
[17] = tested on: Bacteroides thetaiotaomicron; experiment: In vitro activity against Bacteroides thetaiotaomicron (SFM2975-2); format: functional; outline: as §2
[18] = tested on: Bacteroides thetaiotaomicron; experiment: In vitro activity against Bacteroides thetaiotaomicron (106); format: functional; outline: as §2
[19] = tested on: Bacteroides thetaiotaomicron; experiment: In vitro activity against Bacteroides thetaiotaomicron (ATCC 29741); format: functional; outline: as §2
Clostridium perfringens [20] = experiment: In vitro activity against Clostridium perfringens (104AT13124); format: functional
Outline: (§3)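 MIC for anaerobic bacteria, measured on Wilkins-Chalgren agar.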

Clostridium perfringens [21] = experiment: In vitro activity against Clostridium perfringens (788); format: functional; outline: as §3
Clostridium perfringens [22] = experiment: In vitro activity against Clostridium perfringens (SFBC 2026); format: functional; outline: as §3
Clostridioides difficile [23] = experiment: In vitro activity against Clostridium difficile (ATCC 9689); format: functional
Clostridioides difficile [24] = experiment: In vitro activity against Clostridium difficile (ATCC 17857); format: functional
Thomasclavelia ramosa = experiment: In vitro activity against Clostridium romosum (7); format: functional
Enterococcus faecium = experiment: In vitro activity against Enterococcus faecium (ATCC 8043).; format: functional; outline: as §1
Escherichia coli [25] = experiment: In vitro activity against Escherichia coli (DC-2); format: functional
Outline: (§4)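 MIC for aerobic bacteria, measured on brain-heart infusion agar.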

Escherichia coli [26] = experiment: In vitro activity against Escherichia coli (H560); format: functional; outline: as §4
Escherichia coli [27] = experiment: In vitro activity against Escherichia coli (KNK437); format: functional; outline: as §4
Escherichia coli [28] = experiment: In vitro activity against Escherichia coli (SS).; format: functional; outline: as §4
Escherichia coli [29] = experiment: In vitro activity against Escherichia coli Juhl; format: functional; outline: as §4
Fusobacterium = experiment: In vitro activity against Fusobacterium sp.(GS-10); format: functional; outline: as §2
Klebsiella aerogenes = experiment: In vitro activity against Enterobacter aerogenes (ATCC 13048).; format: functional; outline: as §1

SMILES: Cl.N[C@H]1CCN(c2nc3c(cc2F)c(=O)c(C(=O)O)cn3-c2ccc(F)cc2F)C1
- solubility [1]: 0.013 mg/mL
- solubility [2]: 0.0324 mg/mL
- solubility [3]: 0.0275 mg/mL
- solubility [4]: 0.0207 mg/mL
- solubility [5]: 0.0171 mg/mL
- solubility [6]: 0.0043 mg/mL
- solubility [7]: 0.0041 mg/mL
- solubility [8]: 0.0045 mg/mL
- MIC (Acinetobacter sp.): 0.05 mg/L
- MIC (Prevotella bivia): 0.5 mg/L
- MIC (Prevotella disiens): 1 mg/L
- MIC (Phocaeicola vulgatus [9]): 0.5 mg/L
- MIC (Phocaeicola vulgatus [10]): 0.25 mg/L
- MIC (Bacteroides fragilis [11]): 0.25 mg/L
- MIC (Bacteroides fragilis [12]): 0.25 mg/L
- MIC (Bacteroides fragilis [13]): 0.25 mg/L
- MIC (Bacteroides fragilis [14]): 0.25 mg/L
- MIC (Bacteroides fragilis [15]): 0.5 mg/L
- MIC (Bacteroides fragilis [16]): 0.25 mg/L
- MIC (Hoylesella loescheii): 1 mg/L
- MIC [17]: 1 mg/L
- MIC [18]: 0.5 mg/L
- MIC [19]: 0.5 mg/L
- MIC (Clostridium perfringens [20]): 0.12 mg/L
- MIC (Clostridium perfringens [21]): 0.12 mg/L
- MIC (Clostridium perfringens [22]): 0.12 mg/L
- MIC (Clostridioides difficile [23]): 1 mg/L
- MIC (Clostridioides difficile [24]): 1 mg/L
- MIC (Thomasclavelia ramosa): 0.5 mg/L
- MIC (Enterococcus faecium): 0.1 mg/L
- MIC (Escherichia coli [25]): 0.2 mg/L
- MIC (Escherichia coli [26]): 0.01 mg/L
- MIC (Escherichia coli [27]): 0.1 mg/L
- MIC (Escherichia coli [28]): 0.002 mg/L
- MIC (Escherichia coli [29]): 0.02 mg/L
- MIC (Fusobacterium): 0.25 mg/L
- MIC (Klebsiella aerogenes): 0.05 mg/L
